Test results reported in PMC4838375 (Nucleic Acids Research, 2016).

Legend:
PHDVC5HCHNSD1 [1] = assay: NMR titration; assay type: binding, murine; conditions: for average CSP value <CSP>: 15N HSQC of PHDVC5HCHNSD1 (0.2 mM), up to 12 molar excess of peptide, 295 K, pH 6.3; for interaction strength: fast exchange regime; for interaction strength / affinity: up to 12 molar excess; for affinity: no saturation
In short: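 15N-labelled PHDvC5HCH domain was expressed in E. coli BL21(DE3) in 15NH4Cl minimal medium with 1 mM IPTG at 28°C overnight. Protein at 0.2–0.3 mM, quantified by UV (ε 12490 M⁻¹cm⁻¹), was in 20 mM sodium phosphate pH 6.3, 0.15 M NaCl, 2 mM DTT, 50 μM ZnCl₂. Peptide (>98% pure, 15 mM stock, dry-weight quantified) was added stepwise; 2D 15N-HSQC was acquired per point. CSP = [(ΔδHN² + ΔδN²/25)/2]^½.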

PHDVC5HCHNSD1 [2] = conditions: biotinylated peptides, 21 aminoacids long; cited from earlier work

Row | Compound | amide chemical shifts induced (PHDVC5HCHNSD1 [1]; NMR titration, up to 300 mM of Lysine) | average CSP value <CSP> (PHDVC5HCHNSD1 [1]) | interaction strength (PHDVC5HCHNSD1 [1]; NMR titration) | affinity (PHDVC5HCHNSD1 [1]; NMR titration) | binding in vitro (PHDVC5HCHNSD1 [2])
1 | NCCCC[C@H](N)C(=O)O [Lysine] | induced amide chemical shifts in the same region | – | – | – | –
2 | H3K4me3_1–21: Synthetic histone H3 peptide, K4me3 | – | ~0.02 ppm | extremely weak interactions | affinities in the high mM range | binds
3 | H3K9me3_1–21: Synthetic histone H3 peptide, K9me3 | – | ~0.02 ppm | extremely weak interactions | affinities in the high mM range | binds
4 | H3_1–21: Synthetic histone H3 peptide | – | ~0.02 ppm | extremely weak interactions | affinities in the high mM range | –
